In the library only some 3.5% were active in any assay of this set; here they are far more common.
MrgX1 PAM = allosterically activates human MrgX1 receptor signaling. Q96LB2. MrgX1-HEK293, Fluo-4 calcium flux, FDSS; stronger effect = higher value. B-score at 10 µM. 310,000 compounds, 0.63% hits. AID 588675;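 active = plate-corrected calcium response at least 3 library SD above typical, normal starting fluorescence, not activating the receptor alone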;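 note: compound read alongside a low EC10 to EC30 dose of BAM8-22 agonist; peak minus trough fluorescence over baseline measured at the second addition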
Target sequence (Q96LB2 whole entry, looked up): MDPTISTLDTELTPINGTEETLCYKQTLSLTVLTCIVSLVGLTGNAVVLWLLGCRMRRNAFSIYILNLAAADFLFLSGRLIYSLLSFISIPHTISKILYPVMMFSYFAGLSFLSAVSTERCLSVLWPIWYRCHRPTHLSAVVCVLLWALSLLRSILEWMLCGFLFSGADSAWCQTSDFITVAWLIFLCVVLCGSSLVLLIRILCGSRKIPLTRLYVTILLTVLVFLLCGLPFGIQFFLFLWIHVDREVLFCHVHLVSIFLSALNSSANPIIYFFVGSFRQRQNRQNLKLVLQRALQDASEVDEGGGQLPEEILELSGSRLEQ
MrgX1 ag = human MrgX1 receptor agonism, primary screen | Q96LB2 | MrgX1-HEK293 cells, Fluo-4 calcium fluorescence, agonist mode; stronger effect = higher value | B-score at 10 µM | 310,000 compounds, 0.44% hits | AID 588627;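 active = calcium response B-score plate-corrected fluorescence ratio at least 3 library SD, with starting fluorescence B-score inside 5 SD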
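Assay system: MrgX1-expressing HEK293 cells / Amount: fifteen thousand cells per well / Doses: test compound in the initial addition of three / Timing: cells plated overnight, dye loaded 0.5 h 37 °C, 0.5 h room temperature / Technique: kinetic calcium dye fluorescence, Fluo-4 NW / Control set: positive and negative controls per plate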
RGS4 block = inhibitors of human RGS4 | HEK293 M3R/RGS4 inducible, Fluo-4 calcium flux; stronger effect = higher value; triggered by carbachol at its EC20 | AID 463165 | B-score at 10 µM | 310,000 compounds, 0.45% hits;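 active = B-score, a plate-corrected calcium signal, over three deviations above library mean, with baseline fluorescence within five deviations of library mean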;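 note: RGS4 expression induced by doxycycline in cells with stable M3 receptor; B-score is computed from the integrated fluorescence ratio over baseline after carbachol; higher B-score means a larger calcium signal and so more RGS4 inhibition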
Target sequence (P49798 whole entry, looked up): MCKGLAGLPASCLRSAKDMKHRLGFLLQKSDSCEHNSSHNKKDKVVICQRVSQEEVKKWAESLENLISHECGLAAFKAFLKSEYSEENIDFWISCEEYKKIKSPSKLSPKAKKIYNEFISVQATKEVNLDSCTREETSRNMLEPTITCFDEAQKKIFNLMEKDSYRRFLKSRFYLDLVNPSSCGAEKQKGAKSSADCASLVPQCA
RGS4 act = RGS4 potentiation or activation | HEK293 M3R/inducible RGS4, carbachol calcium flux Fluo4; stronger effect = lower value | B-score at 10 µM | 310,000 compounds, 0.92% hits | AID 463111;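 active = B-score of the integrated calcium signal more than 4 SD below the library mean, with starting fluorescence not abnormally high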;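 note: negative B-score means reduced calcium response which marks RGS4 activation or potentiation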
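test system = HEK293 cells with stable M3R and inducible RGS4 | schedule = recording 10 s baseline at 1 Hz, 100 s post-agonist | technique = Fluo4-AM (2 µM) calcium-flux fluorescence, kinetic read | measure = Agonist-evoked peak-minus-minimum fluorescence over baseline, integrated ratio, B score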
MrgX1 antag = human MrgX1 receptor antagonism, primary screen; Q96LB2; MRGX1-HEK293 calcium flux, Fluo-4, BAM8-22 antagonism; stronger effect = lower value; B-score at 10 µM; 310,000 compounds, 1.3% hits;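 active = calcium-response B-score plate-corrected more than 3 library SD below zero, starting fluorescence within 5 deviations, no agonist response on first addition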;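 note: peak minus trough fluorescence over baseline after final BAM8-22 challenge near maximal dose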
Starred values were filed as active, the others as inactive; i = inactive; nt = no result given.

SMILES	MrgX1 PAM	MrgX1 ag	RGS4 block	RGS4 act	MrgX1 antag
Cc1cc2c(cc1S(=O)(=O)N(C)c1ccccc1)n(C)c(=O)n2C	i	i	i	i	i
FC(F)(F)c1cc(-c2ccccn2)nc2cc(-c3ccccc3)nn12	i	i	i	i	i
CCc1ccc2oc(=O)cc(CN3CCC(C)CC3)c2c1	i	29*	i	i	i
COc1ccc(-n2nc3c(c2NC(=O)c2ccccc2S(=O)(=O)C(F)F)CS(=O)(=O)C3)cc1	i	i	i	i	i
COc1cccc(C(=O)Nc2ccc(C(=O)c3ccncc3)cc2)c1	7.1*	i	i	i	i
COc1cccc2c1OCC(C(=O)OCc1cccnc1)=C2	i	29*	i	i	i
Cc1nc2nc(SCC(=O)NCCCN3CCCCCC3)nn2c(C)c1Cc1ccccc1	i	i	i	-7.5*	i
Cc1sc(N)nc1-c1ccc(Oc2ccccc2)cc1	i	i	i	i	i
CCN1C(=O)/C(=C\N2CCN(C)CC2)SC1=S	i	i	i	i	-4.6*
Cc1csc(N(C(=O)c2ccccc2F)c2ccccc2)n1	i	i	i	i	i
OC(COc1ccc(C2C=CCC2)cc1)CN1CCCCC1 (stereo unspecified)	i	i	i	-7*	i
CC(C)(C)c1ccc(/C=C/C(=O)N2CCN(c3ncccn3)CC2)cc1	i	i	i	i	-6.3*
N=C(N)SCc1ccc(O)c([N+](=O)[O-])c1	i	i	i	i	i
O=C(NCCS(=O)(=O)NCC1CCCO1)c1ccccc1 (stereo unspecified)	i	i	i	i	i
O=C(Nc1ccc(N2CCOCC2)c(Cl)c1)c1cc2ccccc2o1	i	i	i	-7.6*	i
COc1ccc(C(=O)NNC(=S)NC(=O)c2ccc(F)cc2)cc1Br	i	i	i	i	i
CN(CCc1cn[nH]c1)C(=O)C1CCC(=O)N(CC2CCCCC2)C1 (stereo unspecified)	nt	nt	i	i	nt
COc1ccc(O[C@H]2C=C[C@@H](c3ccccc3)O[C@@H]2COC(=O)CC/C(C)=N/O[C@@H](C)c2cc(-c3c(C)cc(C)cc3C)no2)cc1	nt	nt	i	i	nt
O=C(NCCNc1ccc([N+](=O)[O-])cc1)c1cccs1	i	i	i	i	i
O=C(c1ccco1)N(CCC(c1ccccc1)c1ccco1)Cc1ccco1 (stereo unspecified)	i	i	i	i	-6.4*
C/C(=C\C(=S)Nc1ccccc1)Nc1cccc2ccccc12	i	i	i	i	i
CC(=O)Nc1ccc(NC(=O)C(C)OC(=O)CNC(=O)c2ccc(-c3ccccc3)cc2)cc1 (stereo unspecified)	i	i	i	i	i
COc1ccc(OC)c(S(=O)(=O)Nc2ccc(OCC(=O)O)cc2)c1	i	i	i	i	i
CCN(c1cccc2ccccc12)S(=O)(=O)c1ccc(Cl)nc1	i	i	i	i	i
CCOC(=O)c1sc(N)c(C#N)c1COC(=O)CNC(=O)c1cc(OC)c(OC)c(OC)c1	i	i	i	i	-6.6*
SMILES	MrgX1 PAM	MrgX1 ag	RGS4 block	RGS4 act	MrgX1 antag
O=C1NN(c2ccc(Cl)c(Cl)c2)C(=O)/C1=C/c1cccc(OC(=O)c2cccs2)c1	i	i	25*	i	i
CCOC(=O)c1c(CC(C)C)csc1N	i	i	i	i	i
COc1ccc(N(CC(=O)N/N=C/c2cc3ccc(OC)cc3nc2Cl)S(=O)(=O)c2ccccc2)cc1	9.1*	i	i	i	i
N#CC1CC(c2ccc([N+](=O)[O-])cc2)=NN1c1ccc([N+](=O)[O-])cc1 (stereo unspecified)	i	i	i	i	-6.2*
O=C(OCCOc1cccc(Cl)c1)c1cc(S(=O)(=O)N2CCOCC2)ccc1F	i	i	i	i	i
O=S(=O)(NCc1c(Cl)cccc1Oc1ccccc1)c1ccc(F)cc1	i	i	i	i	i
CCC(C)[C@H]1CNC(=S)N1CCc1cc(C(F)(F)F)cc(C(F)(F)F)c1 (stereo partly specified)	i	i	i	i	-5.2*
Cc1ccsc1/C=C/c1ccc2ccccc2n1	i	i	i	i	i
O=C(N/N=C/c1ccc2cccc(OCc3ccccc3)c2n1)c1ccc(Br)cc1	i	i	i	-10*	i
Cc1ccc(S(=O)(=O)N2CCC(C(=O)N3CCCC3C(=O)N[C@@H](CC(C)C)C(=O)NCC(N)=O)CC2)cc1 (stereo partly specified)	i	i	i	i	i
CC(=C/c1ccccc1)/C=N/NC(=O)c1ccc2nc[nH]c2c1	i	i	i	i	i
CC1CCc2c(sc3nc(C(C)(C)C)nc(N4CCN(C(=O)CCl)CC4)c23)C1 (stereo unspecified)	i	i	i	-7.6*	i
COC(=O)c1ccccc1NC(=O)C1CCN(C(=O)Cc2ccccc2)CC1	i	i	i	i	i
CCCCN(C(=O)c1cccc(S(=O)(=O)N2CCOCC2)c1)c1c(N)n(CCC)c(=O)[nH]c1=O	9.4*	i	i	i	i
COc1ccc(/C(C)=N/NC(=O)c2nnn(-c3nonc3N)c2-c2cccs2)cc1OC	i	i	i	i	i
Cc1ccccc1C(=O)N1CCC(C(=O)Nc2ccc(S(=O)(=O)N3CCCCC3)cc2)CC1	i	i	i	i	i
CC(=O)N1CCC(O)(c2ccc3c(c2)OCO3)CC1	i	i	i	i	i
O=c1[nH]c2c(cnn2-c2ccc(Cl)cc2)c(=O)n1-c1cccc(Cl)c1	i	i	i	i	i
Cc1cccc(N=C2C(=O)Nc3c(Cl)cccc32)c1	i	28*	i	i	i
CSc1ccccc1OCc1cc(C(=O)N[C@H]2CCCCNC2=O)no1	i	i	i	i	i
O=S(=O)(c1ccc(Cl)cc1)N1CCN(C(=S)Nc2ccc(F)c(Cl)c2)CC1	i	i	i	i	i
CN(C)c1nccc(N(Cc2ccccc2)Cc2ccccc2)c1C#N	i	i	i	-7*	i
Cc1noc(NS(=O)(=O)c2ccc(NC(=O)c3cc(-c4ccccc4Cl)nc4ccccc34)cc2)c1C	i	39*	i	i	i
CSCCC(NS(=O)(=O)c1cccc(C(F)(F)F)c1)C(=O)Nc1ccccc1N1CCCC1 (stereo unspecified)	i	i	i	i	i
Oc1ccc2ccccc2c1CN1CCN(C/C=C/c2ccccc2)CC1	i	i	i	-7.8*	i
